Results as given in the array DNA melting data of Ke et al. (doi:10.1101/2024.01.08.574731).

Experiments:
[1] = melting temperature; fluorescence melt of hairpins on a sequencing array, two-state fit, raised by 9.35 °C to match UV melts; conditions: sodium 0.088 M
Outline: (§1)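 Library hairpins on a sequenced MiSeq flow cell carried annealed Cy3 and quencher oligos, and their Cy3 fluorescence was imaged in 50 mM Na-HEPES pH 8.0 with 25 mM NaCl, in 2.5 °C steps up to 60 °C. Signals were normalised to Cy3 before quenching and to control constructs. Melting temperature and folding enthalpy were obtained from bootstrapped two-state fits, combined by inverse-variance weighting across four replicates, and the fitted temperatures were then raised by 9.35 °C to match UV melts.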

[2] = folding enthalpy; higher = less favourable; fluorescence melt of hairpins on a sequencing array, two-state fit; conditions: sodium 0.088 M
Outline: as §1

| Sequence | Tm [1] | folding enthalpy [2] |
| --- | --- | --- |
| GGGGTTCGAAAGAATCCC (((.(((....))).))) | 58.6 °C | -43.8 kcal/mol |
| GGGGTTGCGAAAGCACCC (((..(((....)))))) | 59.5 °C | -19 kcal/mol |
| GGGGTTGGAAACAACTCC ((.((((....)))).)) | 51.3 °C | -37.5 kcal/mol |
| GGGGTTGGAAACAGCTCC ((.(.((....)).).)) | 37 °C | -24.6 kcal/mol |
| GGGGTTGGAAACAGTCCC (((..((....))..))) | 36 °C | -24.5 kcal/mol |
| GGGGTTGGAAACGACCCC (((((.(....).))))) | 57.8 °C | -49.1 kcal/mol |
| GGGTAACGAAAGTTGCCC (((.(((....))).))) | 59.6 °C | -49.4 kcal/mol |
| GGGTAAGCGAAAGCTCCC (((..(((....)))))) | 47.8 °C | -20.6 kcal/mol |
| GGGTACGAAAGTAACCC ((((((....))).))) | 54.3 °C | -26.9 kcal/mol |
| GGGTACGAAAGTAACCCC ((((((....)))..))) | 54.2 °C | -21.9 kcal/mol |
| GGGTACGAAAGTACTCCC ((((((....)))..))) | 45.6 °C | -13.4 kcal/mol |
| GGGTACGAAAGTATGCCC ((((((....)))..))) | 37.3 °C | -16 kcal/mol |
| GGGTACGGAAACATACCC (((((.(....).))))) | 40.2 °C | -33.1 kcal/mol |
| GGGTACGGAAACGCACCC ((((.((....)).)))) | 52.3 °C | -49.4 kcal/mol |
| GGGTAGACGAAAGTCCCC (((..(((....)))))) | 46.5 °C | -18.6 kcal/mol |
| GGGTAGGGAAACCTATCC ((.((((....)))).)) | 46.6 °C | -29.7 kcal/mol |
| GGGTAGTCGAAAGACCCC (((..(((....)))))) | 45.4 °C | -20.5 kcal/mol |
| GGGTATCCGAAAGGACCC (((..(((....)))))) | 43.9 °C | -18.6 kcal/mol |
| GGGTATGGAAACACACCC ((((.((....)).)))) | 42.8 °C | -29.8 kcal/mol |
| GGGTCACGAAAGTGCCCC (((.(((....))).))) | 63 °C | -27.4 kcal/mol |
| GGGTCAGGAAACTGACTC (.(((((....))))).) | 51.8 °C | -30.7 kcal/mol |
| GGGTCATCGAAAGATCCC (((..(((....)))))) | 34.5 °C | -20.3 kcal/mol |
| GGGTCCCCGAAAGGGCCC (((..(((....)))))) | 56 °C | -23.1 kcal/mol |

| Sequence | Tm [1] | folding enthalpy [2] |
| --- | --- | --- |
| GGGTCCGAAAGGATCCC ((((((....))).))) | 60.1 °C | -31.5 kcal/mol |
| GGGTCCGGAAACAGACCC (((((.(....).))))) | 49.5 °C | -44.5 kcal/mol |
| GGGTCCGGAAACGGGTCC ((..(((....)))..)) | 50.1 °C | -27.6 kcal/mol |
| GGGTCGGCGAAAGCCCCC (((..(((....)))))) | 46.1 °C | -13.9 kcal/mol |
| GGGTCGGGAAACCAACCC ((((.((....)).)))) | 47.1 °C | -35.2 kcal/mol |
| GGGTCGGGAAACTGACCC (((((.(....).))))) | 57.5 °C | -51.9 kcal/mol |
| GGGTCGTCGAAAGACCCC (((..(((....)))))) | 52.6 °C | -21.6 kcal/mol |
| GGGTCTGCGAAAGCACCC (((..(((....)))))) | 44.2 °C | -17.5 kcal/mol |
| GGGTCTGGAAACAGGTCC ((..(((....)))..)) | 39.9 °C | -27.8 kcal/mol |
| GGGTCTGGAAACGGACTC (.(((.(....).))).) | 37.5 °C | -28.3 kcal/mol |
| GGGTGACCGAAAGGTCCC (((..(((....)))))) | 51.6 °C | -12.5 kcal/mol |
| GGGTGAGAAATCACCC ((((((....)))))) | 61.6 °C | -37.1 kcal/mol |
| GGGTGAGGAAACCCACCC (((((.(....).))))) | 51.7 °C | -50.9 kcal/mol |
| GGGTGAGGAAACTTGCCC (((..((....))..))) | 43.5 °C | -22.9 kcal/mol |
| GGGTGCACGAAAGTGCCC (((..(((....)))))) | 52.6 °C | -12.9 kcal/mol |
| GGGTGCCGAAAGGCTCCC (((.(((....))).))) | 69.1 °C | -20.6 kcal/mol |
| GGGTGCGAAAGCAGACCC ((((((....)))..))) | 54.7 °C | -20.4 kcal/mol |
| GGGTGCGAAAGCAGTCCC ((((((....)))..))) | 50.5 °C | -14.6 kcal/mol |
| GGGTGCGCGAAAGCGCCC (((..(((....)))))) | 55.5 °C | -10.8 kcal/mol |
| GGGTGCGGAAACGCATCC ((.((((....)))).)) | 64.7 °C | -29.8 kcal/mol |
| GGGTGGAAACACCC (((((....))))) | 63.5 °C | -28.2 kcal/mol |
| GGGTGGGGAAACCTACCC ((((.((....)).)))) | 54.5 °C | -41.4 kcal/mol |
| GGGTGGGGAAACTCACCC (((((.(....).))))) | 55.4 °C | -49.8 kcal/mol |

| Sequence | Tm [1] | folding enthalpy [2] |
| --- | --- | --- |
| GGGTGGGGAAACTCGCCC (((.(.(....).).))) | 47.6 °C | -30.9 kcal/mol |
| GGGTGGTCGAAAGACCCC (((..(((....)))))) | 53.4 °C | -15.8 kcal/mol |
| GGGTGTGGAAACACGCTC (.(.(((....))).).) | 56.7 °C | -17.8 kcal/mol |
| GGGTGTGGAAACGCACTC (.(((.(....).))).) | 47.9 °C | -24 kcal/mol |
| GGGTGTTCGAAAGAACCC (((..(((....)))))) | 52 °C | -16.7 kcal/mol |
| GGGTTAACGAAAGTTCCC (((..(((....)))))) | 37.4 °C | -21.2 kcal/mol |
| GGGTTAGAAATAACCC ((((((....)))))) | 53.1 °C | -36.4 kcal/mol |
| GGGTTAGCGAAAGCTCCC (((..(((....)))))) | 41.8 °C | -23.7 kcal/mol |
| GGGTTAGGAAACTAACCC (((((((....))))))) | 61.3 °C | -47.6 kcal/mol |
| GGGTTAGGAAACTGACTC (.((.((....)).)).) | 27.7 °C | -12.3 kcal/mol |
| GGGTTCACGAAAGTGCCC (((..(((....)))))) | 41.2 °C | -19.6 kcal/mol |
| GGGTTCCGAAAGGATCCC (((.(((....))).))) | 55.9 °C | -42.1 kcal/mol |
| GGGTTCGAAAGAACACCC ((((((....)))..))) | 55.1 °C | -11.8 kcal/mol |
| GGGTTCGAAAGAACCCCC ((((((....)))..))) | 68.2 °C | -9.24 kcal/mol |
| GGGTTCGAAAGAATCCCC ((((((....)))..))) | 50.6 °C | -15.9 kcal/mol |
| GGGTTCGAAAGAATGCCC ((((((....)))..))) | 35.3 °C | -21.1 kcal/mol |
| GGGTTCGAAAGAATTCCC ((((((....)))..))) | 33.8 °C | -20.4 kcal/mol |
| GGGTTCGGAAACGAGTCC ((..(((....)))..)) | 37.7 °C | -25.4 kcal/mol |
| GGGTTCGGAAACGGATCC ((.(.((....)).).)) | 40.2 °C | -27.2 kcal/mol |
| GGGTTCTCGAAAGAGCCC (((..(((....)))))) | 48.1 °C | -26.5 kcal/mol |
| GGGTTGCCGAAAGGCCCC (((..(((....)))))) | 48.4 °C | -14.5 kcal/mol |
| GGGTTGGGAAACCGACCC ((((.((....)).)))) | 58.4 °C | -45.4 kcal/mol |
| GGGTTGGGAAACTAACCC (((((.(....).))))) | 50.6 °C | -40.6 kcal/mol |

| Sequence | Tm [1] | folding enthalpy [2] |
| --- | --- | --- |
| GGGTTGTCGAAAGACCCC (((..(((....)))))) | 42.7 °C | -20.5 kcal/mol |
| GGGTTTCGAAAGAAGCCC (((.(((....))).))) | 57.1 °C | -44.4 kcal/mol |
| GGGTTTGGAAACGAATCC ((.((.(....).)).)) | 34.6 °C | -25.1 kcal/mol |
| GGTAAACGAAAGTTACC (((.(((....)))))) | 46 °C | -25.6 kcal/mol |
| GGTAAAGGAAACTTTATC (.(((((....))))).) | 30.5 °C | -18.7 kcal/mol |
| GGTAACCGAAAGGTACC (((.(((....)))))) | 51.1 °C | -19.4 kcal/mol |
| GGTAACGAAAGTTAAACC ((((((....)))..))) | 32.3 °C | -16.1 kcal/mol |
| GGTAACGAAAGTTGGACC ((((((....)))..))) | 26.8 °C | -15.5 kcal/mol |
| GGTAAGTCGAAAGACACC (((..(((....)))))) | 37.3 °C | -17.9 kcal/mol |
| GGTAATGGAAACATCACC (((.(((....))).))) | 30.7 °C | -18.2 kcal/mol |
| GGTAATGGAAACATTATC (.(((((....))))).) | 35.7 °C | -26.8 kcal/mol |
| GGTAATGGAAACGTTACC (((((.(....).))))) | 45 °C | -40.4 kcal/mol |
| GGTACAGAAATGTACC ((((((....)))))) | 53 °C | -38 kcal/mol |
| GGTACAGCGAAAGCTACC (((..(((....)))))) | 38.1 °C | -16.4 kcal/mol |
| GGTACAGGAAACTGCACC (((.(((....))).))) | 44.2 °C | -32.5 kcal/mol |
| GGTACCCCGAAAGGGACC (((..(((....)))))) | 46.7 °C | -19.8 kcal/mol |
| GGTACCGAAAGGTCACC ((((((....))).))) | 46.8 °C | -17.7 kcal/mol |
| GGTACCGAAAGGTCCACC ((((((....)))..))) | 41.3 °C | -13.3 kcal/mol |
| GGTACCGAAAGGTCGACC ((((((....)))..))) | 36.5 °C | -13.6 kcal/mol |
| GGTACCGAAAGGTCTACC ((((((....)))..))) | 33.9 °C | -15 kcal/mol |
| GGTACCGAAAGGTGACC ((((((....))).))) | 48.4 °C | -21.5 kcal/mol |
| GGTACCGAAAGGTGGACC ((((((....)))..))) | 37.8 °C | -17 kcal/mol |
